Test results published in ChEMBL document CHEMBL1156597, “Structure-activity relationship of kahalalide F synthetic analogues” (J Med Chem, 2008).

Experiments:
PANC-1 = assay: Cytotoxicity against human PANC1 cells after 48 hrs by SRB assay; format: functional; conditions: PANC-1, 48 h; for CC50: read-out: LC50 (the source's name)
Summary of the method: (§1)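 Cells grown in RPMI 1640 with 10% FBS and penicillin/streptomycin at 37 °C and 5% CO₂, trypsinized, then seeded at 5 × 10³/well. After 18 h drug-free attachment, samples in DMSO/EtOH/PBS (0.5:0.5:99) were added for 48 h continuous exposure. Cells were fixed with cold TCA (1 h, 4 °C) and stained with SRB (10 min). Tris-solubilized stain read at 490 nm. Triplicate wells, mean ± SD; GI₅₀ derived.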

K562 = assay: Cytotoxicity against human K562 cells after 48 hrs by SRB assay; format: functional; conditions: K562, 48 h; for CC50: read-out: LC50 (the source's name); summary of the method: as §1
SK-MEL-28 = assay: Cytotoxicity against human SK-MEL-28 cells after 48 hrs by SRB assay; format: functional, cell-based; conditions: Homo sapiens, SK-MEL-28, 48 h; for CC50: read-out: LC50 (the source's name); summary of the method: as §1
[1] = Cytotoxicity against human HeLa-APL cells after 48 hrs by SRB assay; format: functional; summary of the method: as §1
A549 = assay: Cytotoxicity against human A549 cells after 48 hrs by SRB assay; format: functional, cell-based; conditions: Homo sapiens, A549, 48 h; for GI50: read-out: GI50; summary of the method: as §1
[2] = Cytotoxicity against human IGROV-ET cells after 48 hrs by SRB assay; format: functional; conditions: for CC50: read-out: LC50 (the source's name); summary of the method: as §1
LoVo [3] = assay: Cytotoxicity against human LoVo cells after 48 hrs by SRB assay; format: functional; conditions: for CC50: read-out: LC50 (the source's name)
LoVo [4] = assay: Cytotoxicity against human doxorubicin resistant LoVo cells after 48 hrs by SRB assay; format: functional; conditions: for CC50: read-out: LC50 (the source's name); summary of the method: as §1
SK-BR-3 = assay: Cytotoxicity against human SKBR3 cells after 48 hrs by SRB assay; format: functional; conditions: SK-BR-3, 48 h; for CC50: read-out: LC50 (the source's name); summary of the method: as §1
[5] = Cytotoxicity against human IGROV cells after 48 hrs by SRB assay; format: functional; conditions: for CC50: read-out: LC50 (the source's name); summary of the method: as §1
DU-145 = assay: Cytotoxicity against human DU145 cells after 48 hrs by SRB assay; format: functional, cell-based; conditions: Homo sapiens, DU-145, 48 h; for CC50: read-out: LC50 (the source's name); summary of the method: as §1
HT-29 = assay: Cytotoxicity against human HT29 cells after 48 hrs by SRB assay; format: functional, cell-based; conditions: Homo sapiens, HT-29, 48 h; for CC50: read-out: LC50 (the source's name); summary of the method: as §1
HeLa = assay: Cytotoxicity against human HeLa cells after 48 hrs by SRB assay; format: functional; conditions: for CC50: read-out: LC50 (the source's name); summary of the method: as §1

| Structure (SMILES) | CC50 (PANC-1) | CC50 (K562) | GI50 (SK-MEL-28; read-out: GI50) | CC50 (SK-MEL-28) | LC50 (concentration giving 50% net cell kill) [1] | LC50 (A549) | CC50 [2] | GI50 (LoVo [3]) | TGI (LoVo [3]) | CC50 (LoVo [3]) | CC50 (LoVo [4]) | CC50 [5] | TGI (DU-145) | GI50 (DU-145; read-out: GI50) | CC50 (DU-145) | CC50 (HT-29) | CC50 (HeLa) | GI50 (PANC-1) | TGI (PANC-1) | GI50 ([2]; read-out: GI50) | further results |
| --- | --- | --- | --- | --- | --- | --- | --- | --- | --- | --- | --- | --- | --- | --- | --- | --- | --- | --- | --- | --- | --- |
| C/C=C1\NC(=O)[C@@H]2Cc3ccccc3CN2C(=O)[C@@H](C(C)C)NC(=O)[C@@H]([C@H](C)CC)NC(=O)[C@H](NC(=O)[C@H](NC(=O)[C@H](CCCN)NC(=O)[C@H]2CCCN2C(=O)[C@H](NC(=O)[C@@H](NC(=O)[C@@H](NC(=O)[C@H](NC(=O)CC[C@@H](C)CC)C(C)C)[C@@H](C)O)C(C)C)C(C)C)[C@H](C)CC)[C@H](C)OC(=O)[C@H](C(C)C)NC1=O | 2010 nM | 2.68 µM | 1620 nM | 2090 nM | 1190 nM | 1200 nM | 572 nM | 2820 nM | 2910 nM | 3.03 µM | 1820 nM | 7450 nM | 3830 nM | 4160 nM | 1930 nM | 0.726 µM | 1140 nM | – | – | – | GI50 (K562): 4.89 µM; TGI (K562): 4260 nM; TGI (SK-MEL-28): 1930 nM; TGI (A549): 1440 nM; GI50 (A549): 1750 nM; GI50 (LoVo [4]): 718 nM; TGI (LoVo [4]): 1250 nM; TGI (SK-BR-3): 1900 nM; GI50 (SK-BR-3; read-out: GI50): 2300 nM; CC50 (SK-BR-3): 296 nM |
| C/C=C1\NC(=O)[C@H](Cc2ccccc2)NC(=O)[C@@H](C(C)C)NC(=O)[C@@H]([C@H](C)CC)NC(=O)[C@H](NC(=O)[C@H](NC(=O)[C@H](CCCNC(=O)C[C@](OC)(c2ccccc2)C(F)(F)F)NC(=O)[C@H]2CCCN2C(=O)[C@H](NC(=O)[C@@H](NC(=O)[C@@H](NC(=O)[C@H](NC(=O)CCCC(C)C)C(C)C)[C@@H](C)O)C(C)C)C(C)C)[C@H](C)CC)[C@H](C)OC(=O)[C@H](C(C)C)NC1=O | 1550 nM | 1.69 µM | 1040 nM | 1040 nM | 850 nM | 1010 nM | 479 nM | 92.7 nM | 91.4 nM | 0.0909 µM | 119 nM | 442 nM | – | 886 nM | 812 nM | 0.311 µM | 842 nM | 1.55 µM | 1.55 µM | 344 nM | GI50 (K562): 1.11 µM; TGI (K562): 1690 nM; TGI (SK-MEL-28): 1040 nM; GI50 [1]: 554 nM; TGI [1]: 615 nM; TGI (A549): 1010 nM; GI50 (A549): 1010 nM; GI50 [2]: 397 nM; GI50 (SK-BR-3): 95.8 nM; GI50 (SK-BR-3; read-out: GI50): 91.8 nM; CC50 (SK-BR-3): 158 nM; GI50 [5]: 313 nM; GI50 ([5]; read-out: GI50): 245 nM; GI50 (DU-145): 812 nM; GI50 (HT-29): 148 nM; TGI (HT-29): 147 nM; GI50 (HeLa): 537 nM; TGI (HeLa): 842 nM |
| C/C=C1\NC(=O)[C@H](Cc2ccccc2)NC(=O)[C@@H](C(C)C)NC(=O)[C@@H]([C@H](C)CC)NC(=O)[C@H](NC(=O)[C@H](NC(=O)[C@H](CCCNC(=O)CCOCCOCCNC(=O)OCC2c3ccccc3-c3ccccc32)NC(=O)[C@H]2CCCN2C(=O)[C@H](NC(=O)[C@@H](NC(=O)[C@@H](NC(=O)[C@H](NC(=O)CCCC(C)C)C(C)C)[C@@H](C)O)C(C)C)C(C)C)[C@H](C)CC)[C@H](C)OC(=O)[C@H](C(C)C)NC1=O | 141 nM | 0.0154 µM | 68.4 nM | 10.3 nM | 528 nM | 32 nM | 216 nM | 44.3 nM | 61.7 nM | 0.0432 µM | 238 nM | 404 nM | 15.7 nM | 16.4 nM | 557 nM | 0.263 µM | 767 nM | – | – | – | GI50 (SK-MEL-28): 840 nM; GI50 [1]: 53.8 nM; TGI [1]: 89.7 nM; GI50 (LoVo [4]): 199 nM; TGI (LoVo [4]): 179 nM; GI50 (SK-BR-3): 53.4 nM; GI50 (SK-BR-3; read-out: GI50): 39.6 nM; CC50 (SK-BR-3): 392 nM; GI50 [5]: 79.9 nM; GI50 ([5]; read-out: GI50): 36.1 nM; GI50 (HT-29): 85.3 nM; TGI (HT-29): 117 nM; GI50 (HeLa): 56.4 nM; TGI (HeLa): 119 nM |
| C/C=C1\NC(=O)[C@H](Cc2ccccc2)NC(=O)[C@@H](C(C)C)NC(=O)[C@@H]([C@H](C)CC)NC(=O)[C@H](NC(=O)[C@H](NC(=O)[C@H](CCCN)NC(=O)[C@H]2CCCN2C(=O)[C@H](NC(=O)[C@@H](NC(=O)[C@@H](NC(=O)[C@H](NC(=O)CC(C)C)C(C)C)[C@@H](C)O)C(C)C)C(C)C)[C@H](C)CC)[C@H](C)OC(=O)[C@H](C(C)C)NC1=O | 2880 nM | 3.81 µM | 1980 nM | 1330 nM | 1690 nM | 1710 nM | 708 nM | 1630 nM | 1990 nM | 2.42 µM | 1880 nM | 848 nM | 1860 nM | 2070 nM | 1660 nM | 3.14 µM | 1630 nM | – | – | – | TGI (SK-MEL-28): 1620 nM; GI50 [1]: 2330 nM; TGI [1]: 2000 nM; TGI (A549): 1700 nM; GI50 (A549): 1680 nM; GI50 (LoVo [4]): 882 nM; TGI (LoVo [4]): 1390 nM; GI50 (HT-29): 2980 nM; TGI (HT-29): 3060 nM; GI50 (HeLa): 2090 nM; TGI (HeLa): 2090 nM |
| C/C=C1\NC(=O)[C@H](Cc2ccccc2)NC(=O)[C@@H](C(C)C)NC(=O)[C@@H]([C@H](C)CC)NC(=O)[C@H](NC(=O)[C@H](NC(=O)[C@H](CCCN)NC(=O)[C@H]2CCCN2C(=O)[C@H](NC(=O)[C@@H](NC(=O)[C@@H](NC(=O)[C@H](NC(=O)CC[C@@H](C)[C@H]2CC[C@H]3[C@@H]4CC[C@@H]5C[C@H](O)CC[C@]5(C)[C@H]4CC[C@]23C)C(C)C)[C@@H](C)O)C(C)C)C(C)C)[C@H](C)CC)[C@H](C)OC(=O)[C@H](C(C)C)NC1=O | 5520 nM | 8.32 µM | – | 3870 nM | 3580 nM | 3580 nM | 2280 nM | 14900 nM | 16900 nM | 9.83 µM | 9860 nM | 2710 nM | 6000 nM | 5100 nM | 3310 nM | 10.3 µM | 3130 nM | 4.35 µM | 9.72 µM | 4400 nM | TGI [2]: 5.58 µM; GI50 (HeLa): 740 nM; TGI (HeLa): 5420 nM |
| C/C=C1\NC(=O)[C@H](Cc2ccccc2)NC(=O)[C@H](C(C)C)NC(=O)[C@@H]([C@H](C)CC)NC(=O)[C@H](NC(=O)[C@H](NC(=O)[C@H](CCCN)NC(=O)[C@H]2CCCN2C(=O)[C@H](NC(=O)[C@@H](NC(=O)[C@@H](NC(=O)[C@H](NC(=O)CCCC(C)C)C(C)C)[C@@H](C)O)C(C)C)C(C)C)[C@H](C)CC)[C@H](C)OC(=O)[C@H](C(C)C)NC1=O | 2830 nM | 4.27 µM | – | 1990 nM | 1840 nM | 1830 nM | 1170 nM | 5490 nM | 8660 nM | 5.04 µM | 5060 nM | 1390 nM | – | – | 1700 nM | 5.26 µM | 1610 nM | 1.68 µM | 4.98 µM | 1220 nM | TGI [2]: 2.86 µM |
| C/C=C1\NC(=O)[C@H](Cc2ccccc2)NC(=O)[C@@H](C(C)C)NC(=O)[C@@H]([C@H](C)CC)NC(=O)[C@H](NC(=O)[C@H](NC(=O)[C@H](CCCN)NC(=O)[C@H]2CCCN2C(=O)[C@H](NC(=O)[C@@H](NC(=O)[C@@H](NC(=O)[C@H](N)C(C)C)[C@@H](C)O)C(C)C)C(C)C)[C@H](C)CC)[C@H](C)OC(=O)[C@H](C(C)C)NC1=O | 3060 nM | 4.61 µM | – | 4140 nM | 1990 nM | 1980 nM | 1260 nM | 9460 nM | 9360 nM | 5.45 µM | 5470 nM | 1500 nM | – | – | 1840 nM | 5.68 µM | 1740 nM | 5.49 µM | 5.39 µM | 4010 nM | TGI [2]: 3.1 µM |
